The source made the active and inactive calls. The calls are words filed in the database; no cut-off is given here.
Legend:
[1] = Cytotoxicity against human STO cells assessed as growth inhibition after 72 hrs by MTS assay; type: functional, cell-based
Method in brief: (§1)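 Log-phase cells seeded at 4500 cells/50 µL and grown 24 h, then exposed 72 h to 0.01-100 µM compound; vehicle controls 0.01% DMSO. MTS read-out at 490 nm, expressed as % of DMSO-treated cells. Eight replicates per condition, at least three independent repeats; IC50 read graphically from dose-response curves.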

[2] = Cytotoxicity against human M14 cells assessed as growth inhibition after 72 hrs by MTS assay; type: functional, cell-based; details: M14, 72 h; method in brief: as §1
[3] = Cytotoxicity against human MP8 cells assessed as growth inhibition after 72 hrs by MTS assay; type: functional, cell-based; details: MP8, 72 h; method in brief: as §1
[4] = Cytotoxicity against human JR8 cells assessed as growth inhibition after 72 hrs by MTS assay; type: functional, cell-based; details: JR8, 72 h; method in brief: as §1
[5] = Cytotoxicity against human MDA-MB-231 cells assessed as growth inhibition after 72 hrs by MTS assay; type: functional, cell-based; details: MDA-MB-231, 72 h; method in brief: as §1
[6] = Cytotoxicity against human MCF7 cells assessed as growth inhibition after 72 hrs by MTS assay; type: functional, cell-based; details: MCF7, 72 h; method in brief: as §1
[7] = Cytotoxicity against human PC3 cells assessed as growth inhibition after 72 hrs by MTS assay; type: functional, cell-based; details: PC-3, 72 h; method in brief: as §1
[8] = Cytotoxicity against human DU145 cells assessed as growth inhibition after 72 hrs by MTS assay; type: functional, cell-based; details: DU-145, 72 h; method in brief: as §1
MP8 [9] = experiment: Cell cycle arrest in human MP8 cells assessed as accumulation at G2/M phase at antiproliferative IC50 after 48 to 72 hrs by propidium iodide staining based flow cytometry; type: functional
Method in brief: (§2)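 STO or MP8 cells exposed 48 and 72 h to compound at IC50 or IC80 (72-h MTS values), controls 1% DMSO. Adherent plus floating cells fixed in 70% ethanol, stained 30 min at 4°C with propidium iodide 50 µg/mL, RNase, 0.05% NP-40 in PBS. ≥30000 events per flow cytometry sample; Modfit model for G1/S/G2/M percentages; mean of three independent experiments.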

[10] = Cell cycle arrest in human STO cells assessed as mitotic cells at antiproliferative IC50 after 72 hrs by fluorescence microscopic analysis relative to control; type: functional
[11] = Cell cycle arrest in human MP8 cells assessed as mitotic cells at antiproliferative IC50 after 72 hrs by fluorescence microscopic analysis relative to control; type: functional
STO [12] = experiment: Cell cycle arrest in human STO cells assessed as accumulation at G2/M phase at antiproliferative IC50 after 48 to 72 hrs by propidium iodide staining based flow cytometry; type: functional; method in brief: as §2
[13] = Cytotoxicity against human WI38 cells assessed as growth inhibition after 72 hrs by MTS assay; type: toxicity, cell-based, WI-38; method in brief: as §1
[14] = Cytotoxicity against human MCF10A cells assessed as growth inhibition after 72 hrs by MTS assay; type: toxicity, cell-based, MCF-10A; method in brief: as §1
MP8 [15] = experiment: Inhibition of alpha-tubulin polymerization in human MP8 cells assessed as increase in ratio of soluble to polymerized tubulin fraction at 13 nM after 24 hrs by western blot analysis; type: cell-based
STO [16] = experiment: Inhibition of alpha-tubulin polymerization in human STO cells assessed as increase in ratio of soluble to polymerized tubulin fraction at 2 nM after 24 hrs by western blot analysis; type: cell-based
[17] = Antitumor activity against mouse M5076 cells implanted in mouse assessed as increase in mouse life span at 100 mg/kg/day relative to control; type: functional
[18] = Displacement of [3H]colchicine from tubulin (unknown origin); parameters: species or system Homo sapiens
[19] = Oral bioavailability in rat; type: ADME, organism-based; details: in vivo
[20] = Oral bioavailability in dog; type: ADME, organism-based, Canis lupus familiaris; details: in vivo
[21] = Antitumor activity against mouse M5076 cells implanted in mouse assessed as delay in time to develop 1 g tumor volume at 100 mg/kg/day; type: functional
[22] = Toxicity in mouse implanted with mouse M5076 cells; type: organism-based
[23] = Oral bioavailability in mouse; type: ADME, organism-based; details: in vivo
[24] = Oral bioavailability in monkey; type: ADME, organism-based, Macaca mulatta; details: rhesus monkey, in vivo
STO [25] = experiment: Inhibition of alpha-tubulin polymerization in human STO cells assessed as increase in ratio of soluble to polymerized tubulin fraction at antiproliferative IC50 after 24 hrs by western blot analysis; type: cell-based
MP8 [26] = experiment: Inhibition of alpha-tubulin polymerization in human MP8 cells assessed as increase in ratio of soluble to polymerized tubulin fraction at antiproliferative IC50 after 24 hrs by western blot analysis; type: cell-based
[27] = Antitumor activity against human STO cells xenografted in nude mouse assessed as tumor growth inhibition at 5 mg/kg, ip administered once per seven days for 4 weeks starting from day 10 post cell inoculum; type: functional; details: read-out: TGI
Method in brief: (§3)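 Female nude mice, 6-8 weeks old; 10^7 exponentially growing STO cells injected s.c. into right flank; eight mice per group. Compound in 10% DMSO/90% saline, 5 mg/kg i.p. q7dx4 from day 10 after inoculum. Tumor diameters measured weekly by caliper, TV = d2×D/2; TVI% = 100 − (mean TV treated/mean TV control × 100). Toxicity scored as body weight loss and lethality.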

MP8 [28] = experiment: Cell cycle arrest in human MP8 cells assessed as reduction G1 phase at antiproliferative IC80 after 48 to 72 hrs by propidium iodide staining based flow cytometry; type: functional; method in brief: as §2
Mus musculus = experiment: Toxicity in nude mouse xenografted with human STO cells assessed as body weight loss at 5 mg/kg, ip administered once per seven days for 4 weeks starting from day 10 post cell inoculum; type: organism-based; details: in vivo, 672 h; method in brief: as §3
STO [29] = experiment: Cell cycle arrest in human STO cells assessed as reduction G1 phase at antiproliferative IC80 after 48 to 72 hrs by propidium iodide staining based flow cytometry; type: functional; method in brief: as §2
STO [30] = experiment: Cell cycle arrest in human STO cells assessed as reduction G1 phase at antiproliferative IC50 after 48 to 72 hrs by propidium iodide staining based flow cytometry; type: functional; method in brief: as §2
MP8 [31] = experiment: Cell cycle arrest in human MP8 cells assessed as reduction G1 phase at antiproliferative IC50 after 48 to 72 hrs by propidium iodide staining based flow cytometry; type: functional; method in brief: as §2

Structure (SMILES)	IC50 [1]	IC50 [2]	IC50 [3]	IC50 [4]	IC50 [5]	IC50 [6]	IC50 [7]	IC50 [8]	IC50 at 72 h [13]	IC50 at 72 h [14]	also measured
Cc1ccc(Cn2cc3c(c2)-c2oncc2CC3)cc1	> 100 µM	> 100 µM	> 100 µM	> 100 µM	> 100 µM	> 100 µM	> 100 µM	> 100 µM			
c1ccc(-n2cc3c(c2)-c2oncc2CC3)cc1	29.5 µM	63.4 µM	25.3 µM	59.6 µM	68.4 µM	81.2 µM	70.5 µM	76.4 µM			
CC(=O)O[C@H]1C(=O)[C@@]2(C)[C@H]([C@H](OC(=O)c3ccccc3)[C@]3(O)C[C@H](OC(=O)[C@H](O)[C@@H](NC(=O)c4ccccc4)c4ccccc4)C(C)=C1C3(C)C)[C@]1(OC(C)=O)CO[C@@H]1C[C@@H]2O [PACLITAXEL]											Activity (MP8 [9]): Active; Activity [10]: 35 - 70%; Activity [11]: 35 - 70%; Activity (STO [12]): Active
COc1ccc(Cn2cc3c(c2)-c2oncc2CC3)cc1	> 100 µM	12.5 µM	> 100 µM	9.15 µM	15.6 µM	7.89 µM	18.6 µM	15.2 µM	> 100 µM	> 100 µM	
COc1cccc(Cn2cc3c(c2)-c2oncc2CC3)c1	0.46 µM	1.02 µM	0.51 µM	0.96 µM	0.85 µM	1.17 µM	0.96 µM	1.37 µM	> 100 µM	> 100 µM	
CCOC(=O)c1c2c(c(C)n1Cc1ccccc1)-c1oncc1CC2	> 100 µM	> 100 µM	> 100 µM	> 100 µM	> 100 µM	> 100 µM	> 100 µM	> 100 µM			
COc1ccc(OC)c(Cn2cc3c(c2)-c2oncc2CC3)c1	> 100 µM	16.8 µM	> 100 µM	19.2 µM	19.6 µM	15.2 µM	23.7 µM	19.5 µM	> 100 µM	> 100 µM	
CCOC(=O)c1c2c(c(C)n1Cc1ccc(OC)cc1)-c1oncc1CC2	> 100 µM	> 100 µM	> 100 µM	> 100 µM	> 100 µM	> 100 µM	> 100 µM	> 100 µM			
COc1cc(Cn2cc3c(c2)-c2oncc2CC3)cc(OC)c1OC	0.62 µM	0.89 µM	0.73 µM	0.63 µM	0.75 µM	0.92 µM	0.87 µM	0.99 µM	> 100 µM	> 100 µM	
CCOC(=O)c1c2c(c(C)n1C)-c1oncc1CC2	> 100 µM	> 100 µM	> 100 µM	> 100 µM	> 100 µM	> 100 µM	> 100 µM	> 100 µM			
COc1ccc(-n2cc3c(c2)-c2oncc2CC3)cc1	25.5 µM	58.5 µM	21.2 µM	61.6 µM	57.5 µM	79.6 µM	79.9 µM	81.1 µM			
c1ccc(Cn2cc3c(c2)-c2oncc2CC3)cc1	0.79 µM	6.88 µM	0.69 µM	5.14 µM	19.6 µM	11.3 µM	13.5 µM	15.2 µM	> 100 µM	> 100 µM	
Cc1c2c(cn1C)CCc1cnoc1-2	> 100 µM	> 100 µM	> 100 µM	> 100 µM	> 100 µM	> 100 µM	> 100 µM	> 100 µM			
CCC1=C[C@@H]2CN(C1)Cc1c([nH]c3ccccc13)[C@@](C(=O)OC)(c1cc3c(cc1OC)N(C)[C@H]1[C@@](O)(C(=O)OC)[C@H](OC(C)=O)[C@]4(CC)C=CCN5CC[C@]31[C@@H]54)C2 [VINORELBINE]											inhibition (MP8 [15]): Active; Activity (MP8 [9]): Active; Activity [10]: 35 - 70%; Activity [11]: 35 - 70%; inhibition (STO [16]): Active; Activity (STO [12]): Active
COc1cc([C@H]2CN=C(c3ccc4c(ccn4C)c3)O2)cc(OC)c1OC											Activity [17]: 206%; Ki [18]: 0.65 µM; bioavailability [19]: 6.5 to 18.6%; bioavailability [20]: 6.5 to 18.6%; Time [21]: 28 days; MTD [22]: 100 mg/kg/day; bioavailability [23]: 6.5 to 18.6%; bioavailability [24]: 6.5 to 18.6%
COc1ccccc1Cn1cc2c(c1)-c1oncc1CC2	0.79 µM	20.5 µM	1.52 µM	16.2 µM	14.4 µM	19.4 µM	18.6 µM	17.5 µM	> 100 µM	> 100 µM	
Cn1cc2c(c1)-c1oncc1CC2	28.1 µM	65.8 µM	26.7 µM	58.4 µM	55.4 µM	86.6 µM	77.1 µM	69.3 µM			
Cc1c2c(cn1Cc1ccccc1)CCc1cnoc1-2	> 100 µM	> 100 µM	> 100 µM	> 100 µM	> 100 µM	> 100 µM	> 100 µM	> 100 µM			
COc1ccc(Cn2cc3c(c2)-c2oncc2CC3)cc1OC	0.64 µM	0.96 µM	0.51 µM	0.85 µM	0.88 µM	1.03 µM	0.79 µM	0.87 µM	> 100 µM	> 100 µM	
COc1cccc(Cn2cc3c(c2)-c2oncc2CC3)c1OC	> 100 µM	> 100 µM	> 100 µM	> 100 µM	> 100 µM	> 100 µM	> 100 µM	> 100 µM			
COc1cc(Cn2cc3c(c2)-c2oncc2CC3)cc(OC)c1	0.06 µM	0.31 µM	0.07 µM	0.23 µM	0.32 µM	0.33 µM	0.27 µM	0.31 µM	> 100 µM	> 100 µM	inhibition (STO [25]): Active; inhibition (MP8 [26]): Active; Activity [10]: 35 - 70%; inhibition in vivo at 5 mg/kg [27]: 51%; Activity (MP8 [28]): Active; Activity (Mus musculus): Non-Toxic; Activity (STO [29]): Active; Activity (STO [30]): Active; Activity [11]: 35 - 70%; Activity (MP8 [31]): Active

Source: ChEMBL document CHEMBL3875171, “[1,2]Oxazolo[5,4-e]isoindoles as promising tubulin polymerization inhibitors” (Eur J Med Chem, 2016)
